MrgX1 agonist: human MrgX1 receptor agonism, primary screen; Q96LB2; B-score at 10 µM; AID 588627; actives 0.44% (n = 310,000); MrgX1-HEK293 cells, Fluo-4 calcium fluorescence, agonist mode; active compounds read high;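 active means calcium response B-score plate-corrected fluorescence ratio at least 3 library SD, with starting fluorescence B-score inside 5 SD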
Target sequence (Q96LB2 whole entry, looked up): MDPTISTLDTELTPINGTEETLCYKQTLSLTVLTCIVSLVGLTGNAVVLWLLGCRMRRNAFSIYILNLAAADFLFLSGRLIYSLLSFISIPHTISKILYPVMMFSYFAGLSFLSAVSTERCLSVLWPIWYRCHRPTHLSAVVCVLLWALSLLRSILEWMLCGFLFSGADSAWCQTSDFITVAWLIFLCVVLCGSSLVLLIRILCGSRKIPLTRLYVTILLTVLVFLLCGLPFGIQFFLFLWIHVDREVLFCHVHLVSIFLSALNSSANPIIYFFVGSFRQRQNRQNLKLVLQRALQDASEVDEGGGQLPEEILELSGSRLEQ
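System – MrgX1-expressing HEK293 cells · Incubation – cells plated overnight, dye loaded 0.5 h 37 °C, 0.5 h room temperature · Technique – kinetic Fluo-4 NW fluorescence of intracellular calcium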
RGS4 act: RGS4 potentiation or activation | actives 0.92% (n = 310,000) | HEK293 M3R/inducible RGS4, carbachol calcium flux Fluo4; active compounds read low | B-score at 10 µM;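 active means B-score of the integrated calcium signal more than 4 SD below the library mean, with starting fluorescence not abnormally high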;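 further: negative B-score means reduced calcium response which marks RGS4 activation or potentiation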
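Assay system: Inducible-RGS4 HEK293 cells carrying M3 receptor | Schedule: Compound preincubation 20 min at room temperature before agonist | Signal: Kinetic calcium fluorescence imaging with Fluo4-AM dye, 2 µM | Read-out basis: B score from integrated fluorescence ratio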
MrgX1 allo act: human MrgX1 positive allosteric modulation, primary screen; Q96LB2; MrgX1-HEK293, Fluo-4 calcium flux, FDSS; active compounds read high; B-score at 10 µM; actives 0.63% (n = 310,000);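 active means plate-corrected calcium response at least 3 library SD above typical, normal starting fluorescence, not activating the receptor alone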;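 further: compound read alongside a low EC10 to EC30 dose of BAM8-22 agonist; peak minus trough fluorescence over baseline measured at the second addition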
MrgX1 antagonist: antagonists of human MrgX1 receptor; B-score at 10 µM; actives 1.3% (n = 310,000); Q96LB2; MRGX1-HEK293 calcium flux, Fluo-4, BAM8-22 antagonism; active compounds read low;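 active means calcium-response B-score plate-corrected more than 3 library SD below zero, starting fluorescence within 5 deviations, no agonist response on first addition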;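 further: peak minus trough fluorescence over baseline after final BAM8-22 challenge near maximal dose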
RGS4 block: human RGS4 inhibition; B-score at 10 µM; HEK293 M3R/RGS4 inducible, Fluo-4 calcium flux; active compounds read high; triggered by carbachol at its EC20; P49798; actives 0.45% (n = 310,000);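 active means B-score, a plate-corrected calcium signal, over three deviations above library mean, with baseline fluorescence within five deviations of library mean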;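 further: RGS4 expression induced by doxycycline in cells with stable M3 receptor; B-score is computed from the integrated fluorescence ratio over baseline after carbachol; higher B-score means a larger calcium signal and so more RGS4 inhibition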
Target sequence (P49798 whole entry, looked up): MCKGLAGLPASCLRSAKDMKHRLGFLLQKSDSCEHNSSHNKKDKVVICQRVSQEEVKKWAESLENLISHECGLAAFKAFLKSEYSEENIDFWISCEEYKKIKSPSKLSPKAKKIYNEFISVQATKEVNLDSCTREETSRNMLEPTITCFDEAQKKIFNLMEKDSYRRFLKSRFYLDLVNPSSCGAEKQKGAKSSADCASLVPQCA
MrgX1 ant reconf: reconfirmed antagonist of human MrgX1 receptor signaling | shares compounds with MrgX1 antagonist | MrgX1-HEK293, BAM8-22 calcium flux, Fluo-4; active compounds read low | remaining BAM8-22 calcium response % of control (active compounds read low), % at 10 µM | actives 19% (n = 2,300) | AID 602420;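 active means remaining agonist calcium response no higher than 100% minus 3 SD of agonist-only control wells, with starting fluorescence near control levels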;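 further: agonist BAM8-22 given at a near maximal EC90 to ECmax level; peak minus minimum fluorescence divided by baseline after agonist addition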
HEK293 Ca flux: counter-screen for MrgX1 antagonists: effect in parental HEK293 cells. actives 2% (n = 4,000). fluorescence ratio F(max-min)/F0 at 10 µM. AID 624111. Fluo-4 calcium fluorescence, FDSS. shares compounds with MrgX1 antagonist;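 active means duplicate-averaged calcium fluorescence ratio at least three times the standard deviation of buffer wells, a nonspecific response in parental cells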
HEK293 Ca counter: counter-screen for MrgX1 allosteric activators: effect in parental HEK293 cells; fluorescence ratio F(max-min)/F0 at 10 µM; shares compounds with MrgX1 antagonist; actives 0.4% (n = 4,000); parental HEK293 calcium flux, Fluo-4 fluorescence ratio; active compounds read high;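 active means calcium fluorescence ratio, averaged over duplicates, at least 3 SD of the buffer-well ratio, meaning a nonspecific response in receptor-free cells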;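 further: untransfected parental HEK293 lacking MrgX1 used as counterscreen for MrgX1 allosteric activators; fluorescence change taken during the second addition on a kinetic imager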
HEK293 Ca cntr2: activity in parental HEK293 cells lacking MrgX1 receptor | fluorescence ratio F(max-min)/F0 at 10 µM | shares compounds with MrgX1 antagonist | actives 8.7% (n = 4,000) | Fluo-4 calcium fluorescence (FDSS); active compounds read high;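 active means calcium fluorescence ratio at least three times the spread of buffer wells, meaning a non-specific response in parental cells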
Numbers without * were called inactive. Shown are actives, neighbours in structure and some others; about 3.5% of the full set was active somewhere.

For CNC(=S)N(Cc1ccc(OC)cc1)C1CC(=O)N(c2ccc(Cl)cc2)C1=O (stereo not given) the results were MrgX1 agonist inactive, RGS4 act inactive, MrgX1 allo act inactive, MrgX1 antagonist inactive and RGS4 block inactive.
CSc1nnc(NC(=O)c2nc(S(=O)(=O)Cc3ccccc3)ncc2Cl)s1 was read as MrgX1 agonist inactive, RGS4 act inactive, MrgX1 allo act inactive, MrgX1 antagonist -4.74*, RGS4 block inactive, MrgX1 ant reconf 71.1%*, HEK293 Ca flux inactive, HEK293 Ca counter inactive and HEK293 Ca cntr2 inactive.
O=C(CSc1nc(O)cc(=O)n1-c1ccccc1)Nc1ccc(Br)cn1 was read as MrgX1 agonist inactive, RGS4 act inactive, MrgX1 allo act inactive, MrgX1 antagonist inactive and RGS4 block inactive.
`Cc1nn(C)c(-c2n[nH]c(=S)n2-c2ccccc2)c1Cl` gave MrgX1 agonist inactive, RGS4 act inactive, MrgX1 allo act inactive, MrgX1 antagonist -4.75*, RGS4 block inactive, MrgX1 ant reconf inactive, HEK293 Ca flux inactive, HEK293 Ca counter inactive and HEK293 Ca cntr2 inactive.
For Nc1nc(N)c(Cc2ccc(Cl)cc2Cl)c(N)n1 the results were MrgX1 agonist inactive, RGS4 act inactive, MrgX1 allo act inactive, MrgX1 antagonist -4.78*, RGS4 block inactive, MrgX1 ant reconf 71.2%*, HEK293 Ca flux inactive, HEK293 Ca counter inactive and HEK293 Ca cntr2 inactive.
CC(C)[C@@H](C(=O)OCC(=O)Nc1ccc2c(c1)OCO2)N1C(=O)c2ccccc2C1=O was read as MrgX1 agonist inactive, RGS4 act inactive, MrgX1 allo act inactive, MrgX1 antagonist -5.26*, RGS4 block inactive, MrgX1 ant reconf inactive, HEK293 Ca flux inactive, HEK293 Ca counter inactive and HEK293 Ca cntr2 inactive.
For O=C1OCCC1Sc1nnc(-c2cccc(Br)c2)o1 (stereo not given) the results were MrgX1 agonist inactive, RGS4 act inactive, MrgX1 allo act inactive, MrgX1 antagonist -5.1*, RGS4 block inactive, MrgX1 ant reconf inactive, HEK293 Ca flux inactive, HEK293 Ca counter inactive and HEK293 Ca cntr2 inactive.
COc1ccc(NC(=O)c2cccnc2N2CCCC2)cc1 was read as MrgX1 agonist inactive, RGS4 act inactive, MrgX1 allo act inactive, MrgX1 antagonist -8.59*, RGS4 block inactive, MrgX1 ant reconf inactive, HEK293 Ca flux inactive, HEK293 Ca counter inactive and HEK293 Ca cntr2 46.6*.
CCOC(=O)c1cc2occc2n1CCCN1C(=O)c2ccccc2C1=O was read as MrgX1 agonist inactive, RGS4 act inactive, MrgX1 allo act inactive, MrgX1 antagonist -6.14*, RGS4 block inactive, MrgX1 ant reconf inactive, HEK293 Ca flux inactive, HEK293 Ca counter inactive and HEK293 Ca cntr2 inactive.
For CCOc1ccc(-n2c(SCC(=O)Nc3ccc(C(=O)O)cc3)nc3ccccc3c2=O)cc1 the results were MrgX1 agonist inactive, RGS4 act inactive, MrgX1 allo act inactive, MrgX1 antagonist inactive and RGS4 block inactive.
Screening Nc1nc(Cl)nc2c1ncn2C1CC(O)C(CO)O1 (stereo not given) returned MrgX1 agonist inactive, RGS4 act inactive, MrgX1 allo act inactive, MrgX1 antagonist -5.13*, RGS4 block inactive, MrgX1 ant reconf inactive, HEK293 Ca flux inactive, HEK293 Ca counter inactive and HEK293 Ca cntr2 inactive.
Screening CCOc1ccccc1N(C)C(=O)c1cn(C)c(=O)c2ccccc12 returned MrgX1 agonist inactive, RGS4 act inactive, MrgX1 allo act inactive, MrgX1 antagonist inactive and RGS4 block inactive.
Cc1oc(-c2cccs2)nc1CN1CCN(CC(C)C)C(CCO)C1 (stereo not given) was read as MrgX1 agonist inactive, RGS4 act inactive, MrgX1 allo act inactive, MrgX1 antagonist -4.53*, RGS4 block inactive, MrgX1 ant reconf inactive, HEK293 Ca flux inactive, HEK293 Ca counter inactive and HEK293 Ca cntr2 inactive.
For O=C(N/C(=C/c1ccccc1F)C(=O)N1CCCCC1)c1ccccc1 the results were MrgX1 agonist inactive, RGS4 act inactive, MrgX1 allo act inactive, MrgX1 antagonist inactive and RGS4 block inactive.
Screening O=C(CSCc1cccc(Br)c1)NC1CC1 returned MrgX1 agonist inactive, RGS4 act inactive, MrgX1 allo act inactive, MrgX1 antagonist inactive and RGS4 block inactive.
COc1ccc(-c2cn3c(C)c(C(=O)Nc4cccc(C)n4)sc3n2)cc1 was read as MrgX1 agonist inactive, RGS4 act inactive, MrgX1 allo act inactive, MrgX1 antagonist -5.31*, RGS4 block inactive, MrgX1 ant reconf 82.3%*, HEK293 Ca flux inactive, HEK293 Ca counter inactive and HEK293 Ca cntr2 inactive.
For COc1cccc(-c2nnc(NC(=O)c3ccc(S(=O)(=O)N4CCOCC4)cc3)o2)c1 the results were MrgX1 agonist inactive, RGS4 act inactive, MrgX1 allo act inactive, MrgX1 antagonist inactive and RGS4 block inactive.
For COc1ccccc1C(=O)N1C(CC(=O)Nc2cc(Cl)ccc2C)C(=O)NC2CCCCC21 (stereo not given) the results were MrgX1 agonist inactive, RGS4 act inactive, MrgX1 allo act inactive, MrgX1 antagonist -4.69*, RGS4 block inactive, MrgX1 ant reconf inactive, HEK293 Ca flux inactive, HEK293 Ca counter inactive and HEK293 Ca cntr2 inactive.
Screening Cc1cc(Nc2cccc(F)c2)nc(-c2ccccc2O)n1 returned MrgX1 agonist inactive, RGS4 act inactive, MrgX1 allo act inactive, MrgX1 antagonist inactive and RGS4 block inactive.
For CCc1nnc2sc(-c3ccc(NC(=O)c4ccco4)cc3)nn12 the results were MrgX1 agonist inactive, RGS4 act inactive, MrgX1 allo act inactive, MrgX1 antagonist -8.07*, RGS4 block inactive, MrgX1 ant reconf inactive, HEK293 Ca flux inactive, HEK293 Ca counter inactive and HEK293 Ca cntr2 inactive.
Screening Cc1ccccc1-n1nc(C(=O)c2cccs2)cc(-c2nc3ccccc3[nH]2)c1=N returned MrgX1 agonist inactive, RGS4 act inactive, MrgX1 allo act inactive, MrgX1 antagonist inactive and RGS4 block inactive.
CC(=O)Nc1ccc2c(c1)N(C(C)=O)c1ccccc1CC2 was read as MrgX1 agonist inactive, RGS4 act inactive, MrgX1 allo act inactive, MrgX1 antagonist -4.69*, RGS4 block inactive, MrgX1 ant reconf 82.0%*, HEK293 Ca flux inactive, HEK293 Ca counter inactive and HEK293 Ca cntr2 inactive.
